Reference: ChEMBL document CHEMBL2029265, “2-(Pyrrolidin-1-yl)ethyl-3,4-dihydroisoquinolin-1(2H)-one derivatives as potent and selective histamine-3 receptor antagonists” (J Med Chem, 2012)

How the values were obtained:
[1] = molecular target: Cytochrome P450 2C9 (Homo sapiens, UniProt P11712); test: Inhibition of CYP2C9 in human liver microsomes up to 100 uM; format: ADME, Microsome
How it was run: (§1)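 Human liver microsomes were incubated with test article at varying concentrations up to 100 μM. Activities measured were CYP1A2, 2A6, 2B6, 2C8, 2C9, 2C19 and 2D6, plus CYP3A4 via midazolam 1′-hydroxylation and via testosterone 6β-hydroxylation.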

[2] = molecular target: Sodium-dependent serotonin transporter (Homo sapiens, UniProt P31645); test: Binding affinity to 5-HT transporter
[3] = molecular target: T1, Alpha-2A adrenergic receptor (Homo sapiens, UniProt P08913); test: Binding affinity to alpha-2A receptor
T1 sequence (P08913 whole entry): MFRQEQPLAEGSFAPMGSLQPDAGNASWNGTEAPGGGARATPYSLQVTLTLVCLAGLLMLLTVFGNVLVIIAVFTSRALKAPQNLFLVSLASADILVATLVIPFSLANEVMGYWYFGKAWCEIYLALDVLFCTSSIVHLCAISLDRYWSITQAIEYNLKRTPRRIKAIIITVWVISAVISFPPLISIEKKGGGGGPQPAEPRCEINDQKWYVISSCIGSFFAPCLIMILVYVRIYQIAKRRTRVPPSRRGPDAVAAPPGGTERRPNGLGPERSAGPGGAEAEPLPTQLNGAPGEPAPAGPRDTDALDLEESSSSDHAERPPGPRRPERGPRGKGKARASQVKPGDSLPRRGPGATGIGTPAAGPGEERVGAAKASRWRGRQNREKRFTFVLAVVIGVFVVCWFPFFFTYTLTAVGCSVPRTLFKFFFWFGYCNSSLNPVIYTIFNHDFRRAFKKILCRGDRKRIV

[4] = molecular target: T2, Cytochrome P450 3A4 (Homo sapiens, UniProt P08684); test: Inhibition of CYP3A4-mediated midazolam-1'-hydroxylation activity in human liver microsomes at 100 uM; format: ADME, Microsome; how it was run: as §1
T2 sequence (P08684 whole entry): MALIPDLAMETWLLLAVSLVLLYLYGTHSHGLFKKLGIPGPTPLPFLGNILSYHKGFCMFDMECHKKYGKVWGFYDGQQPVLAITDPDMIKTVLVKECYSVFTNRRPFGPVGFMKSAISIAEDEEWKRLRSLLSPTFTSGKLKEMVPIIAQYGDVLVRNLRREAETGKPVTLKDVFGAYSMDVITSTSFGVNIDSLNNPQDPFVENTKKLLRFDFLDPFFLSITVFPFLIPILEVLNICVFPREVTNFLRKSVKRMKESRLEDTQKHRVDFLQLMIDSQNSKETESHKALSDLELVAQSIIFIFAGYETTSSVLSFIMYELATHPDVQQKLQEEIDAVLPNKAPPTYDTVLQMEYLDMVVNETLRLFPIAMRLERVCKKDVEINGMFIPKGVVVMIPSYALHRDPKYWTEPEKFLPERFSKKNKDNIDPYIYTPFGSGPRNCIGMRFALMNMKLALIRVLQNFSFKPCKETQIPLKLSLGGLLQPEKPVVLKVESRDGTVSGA

[5] = test system: Liver; test: Metabolic stability in beagle dog liver microsomes assessed as GSH adduct formation at 1 uM after 30 mins in presence of NADPH and UDPGA; format: ADME, Canis lupus familiaris, Microsome; settings: 0.5 h
How it was run: (§2)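 Incubations used liver microsomes with NADPH + UDPGA. Glutathione adduct formation was monitored.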

[6] = molecular target: Histamine H2 receptor (Homo sapiens, UniProt P25021); test: Binding affinity to H2 receptor
[7] = molecular target: T3, Histamine H3 receptor (Homo sapiens, UniProt Q9Y5N1); test: Inverse agonist activity at human H3 receptor expressed in HEK293T cells assessed as inhibition of {35S]GTPgamma binding; format: cell-based, HEK-293T
T3 sequence (Q9Y5N1 whole entry): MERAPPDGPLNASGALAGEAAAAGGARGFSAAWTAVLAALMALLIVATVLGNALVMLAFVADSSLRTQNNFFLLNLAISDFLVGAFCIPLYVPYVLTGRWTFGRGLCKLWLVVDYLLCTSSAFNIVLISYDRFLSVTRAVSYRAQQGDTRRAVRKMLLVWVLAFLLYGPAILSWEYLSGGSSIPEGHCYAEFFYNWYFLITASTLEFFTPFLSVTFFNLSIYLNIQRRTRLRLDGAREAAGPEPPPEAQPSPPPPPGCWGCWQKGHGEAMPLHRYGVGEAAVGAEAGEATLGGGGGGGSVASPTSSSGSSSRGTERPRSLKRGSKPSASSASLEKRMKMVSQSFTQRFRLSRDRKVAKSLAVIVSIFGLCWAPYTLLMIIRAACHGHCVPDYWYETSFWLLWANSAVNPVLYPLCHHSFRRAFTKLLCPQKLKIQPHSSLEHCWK
How it was run: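 Basal [35S]GTPγS binding was measured in membranes from HEK cells expressing human H3 receptor, across a range of concentrations. EC50 and maximal inhibition relative to basal binding were derived.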

[8] = molecular target: Cytochrome P450 1A2 (Homo sapiens, UniProt P05177); test: Inhibition of CYP1A2 in human liver microsomes up to 100 uM; format: ADME, Microsome; how it was run: as §1
Cytochrome P450 1A2, sequence (P05177 whole entry): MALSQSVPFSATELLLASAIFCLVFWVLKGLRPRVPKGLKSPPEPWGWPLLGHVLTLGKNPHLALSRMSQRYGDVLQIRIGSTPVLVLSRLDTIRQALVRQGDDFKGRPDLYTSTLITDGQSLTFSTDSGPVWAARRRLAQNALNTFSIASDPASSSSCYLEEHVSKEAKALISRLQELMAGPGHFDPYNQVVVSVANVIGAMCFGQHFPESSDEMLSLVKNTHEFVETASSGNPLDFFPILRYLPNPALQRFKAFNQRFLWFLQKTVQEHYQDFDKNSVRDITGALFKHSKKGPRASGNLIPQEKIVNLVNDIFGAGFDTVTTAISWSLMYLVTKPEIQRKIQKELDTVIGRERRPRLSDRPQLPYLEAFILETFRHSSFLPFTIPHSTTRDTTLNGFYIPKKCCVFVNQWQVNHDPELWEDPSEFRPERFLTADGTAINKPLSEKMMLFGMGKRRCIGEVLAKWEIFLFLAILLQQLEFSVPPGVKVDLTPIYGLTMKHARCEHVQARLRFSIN

[9] = molecular target: Albumin (Homo sapiens, UniProt P02768); test: Binding affinity to human serum albumin; format: ADME; settings: isolated protein
How it was run: (§3)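 Binding to human serum albumin and to α1-acid glycoprotein was assessed by Biacore analysis.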

[10] = Metabolic stability in cynomolgus monkey liver microsomes assessed as GSH adduct formation at 1 uM after 30 mins in presence of NADPH and UDPGA; format: ADME, Macaca fascicularis, Microsome; settings: 0.5 h; how it was run: as §2
[11] = molecular target: Cytochrome P450 2C19 (Homo sapiens, UniProt P33261); test: Inhibition of CYP2C19 in human liver microsomes up to 100 uM; format: ADME, Microsome; how it was run: as §1
Cytochrome P450 2C19, sequence (P33261 whole entry): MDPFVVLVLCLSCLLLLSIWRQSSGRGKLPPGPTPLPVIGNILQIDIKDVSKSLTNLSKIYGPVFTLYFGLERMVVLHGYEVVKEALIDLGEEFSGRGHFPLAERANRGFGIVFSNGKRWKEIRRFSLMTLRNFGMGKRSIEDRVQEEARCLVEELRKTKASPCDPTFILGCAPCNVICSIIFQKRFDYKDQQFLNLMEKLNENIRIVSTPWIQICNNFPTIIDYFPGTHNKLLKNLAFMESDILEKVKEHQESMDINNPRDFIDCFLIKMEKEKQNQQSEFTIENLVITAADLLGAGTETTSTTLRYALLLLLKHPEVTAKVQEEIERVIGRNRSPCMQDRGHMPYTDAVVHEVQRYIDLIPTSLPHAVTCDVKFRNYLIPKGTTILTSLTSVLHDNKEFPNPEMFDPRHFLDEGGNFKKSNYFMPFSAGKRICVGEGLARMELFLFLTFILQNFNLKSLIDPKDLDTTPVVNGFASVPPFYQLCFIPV

[12] = molecular target: T2, Cytochrome P450 3A4; test: Inhibition of CYP3A4 in human liver microsomes up to 100 uM; format: ADME, Microsome; how it was run: as §1
[13] = molecular target: T4, 5-hydroxytryptamine receptor 1A (Homo sapiens, UniProt P08908); test: Binding affinity to 5-HT1A receptor
T4 sequence (P08908 whole entry): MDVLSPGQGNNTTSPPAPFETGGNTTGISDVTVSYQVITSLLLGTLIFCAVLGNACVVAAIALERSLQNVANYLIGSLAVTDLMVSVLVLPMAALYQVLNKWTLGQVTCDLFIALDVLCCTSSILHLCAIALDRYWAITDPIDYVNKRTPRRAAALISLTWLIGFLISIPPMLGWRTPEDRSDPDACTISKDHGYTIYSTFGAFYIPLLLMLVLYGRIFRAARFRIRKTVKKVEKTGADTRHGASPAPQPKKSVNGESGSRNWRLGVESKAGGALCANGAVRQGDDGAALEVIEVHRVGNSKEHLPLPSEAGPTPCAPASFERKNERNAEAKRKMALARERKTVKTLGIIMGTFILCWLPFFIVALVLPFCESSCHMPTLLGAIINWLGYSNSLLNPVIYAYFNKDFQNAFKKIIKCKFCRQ

[14] = molecular target: 5-hydroxytryptamine receptor 2B (Homo sapiens, UniProt P41595); test: Binding affinity to 5-HT2B receptor
5-hydroxytryptamine receptor 2B, sequence (P41595 whole entry): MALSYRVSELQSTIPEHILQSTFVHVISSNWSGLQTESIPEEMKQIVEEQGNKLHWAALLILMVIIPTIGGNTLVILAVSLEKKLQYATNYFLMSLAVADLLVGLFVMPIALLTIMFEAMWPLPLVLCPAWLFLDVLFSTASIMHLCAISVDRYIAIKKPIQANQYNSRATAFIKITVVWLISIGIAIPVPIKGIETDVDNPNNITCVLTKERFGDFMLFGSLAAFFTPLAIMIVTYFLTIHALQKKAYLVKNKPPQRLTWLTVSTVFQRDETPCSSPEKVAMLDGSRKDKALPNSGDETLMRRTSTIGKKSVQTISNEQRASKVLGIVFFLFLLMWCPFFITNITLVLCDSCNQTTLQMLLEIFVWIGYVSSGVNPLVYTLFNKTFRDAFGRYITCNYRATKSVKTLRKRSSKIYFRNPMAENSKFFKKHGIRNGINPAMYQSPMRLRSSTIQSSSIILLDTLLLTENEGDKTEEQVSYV

[15] = molecular target: Sodium-dependent dopamine transporter (Homo sapiens, UniProt Q01959); test: Binding affinity to DAT
Sodium-dependent dopamine transporter, sequence (Q01959 whole entry): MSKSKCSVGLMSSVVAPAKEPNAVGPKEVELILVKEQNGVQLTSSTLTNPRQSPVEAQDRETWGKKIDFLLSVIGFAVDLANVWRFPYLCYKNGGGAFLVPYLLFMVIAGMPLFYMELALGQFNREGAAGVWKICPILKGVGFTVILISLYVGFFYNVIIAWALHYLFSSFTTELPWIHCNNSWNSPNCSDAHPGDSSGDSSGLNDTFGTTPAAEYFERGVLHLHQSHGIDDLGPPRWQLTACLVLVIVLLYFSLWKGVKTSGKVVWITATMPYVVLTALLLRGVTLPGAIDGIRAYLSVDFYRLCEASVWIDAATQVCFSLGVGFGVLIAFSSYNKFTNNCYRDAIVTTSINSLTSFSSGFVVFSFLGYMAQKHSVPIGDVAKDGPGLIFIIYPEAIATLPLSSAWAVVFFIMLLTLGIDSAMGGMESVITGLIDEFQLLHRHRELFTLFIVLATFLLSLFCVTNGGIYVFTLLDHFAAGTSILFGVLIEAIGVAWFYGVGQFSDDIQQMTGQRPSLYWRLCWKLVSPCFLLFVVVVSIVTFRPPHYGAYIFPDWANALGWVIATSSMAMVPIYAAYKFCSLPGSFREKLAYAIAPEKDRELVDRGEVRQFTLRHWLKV

[16] = molecular target: T3, Histamine H3 receptor; test: Displacement of [3H]-(R)-alpha-methylhistamine from human H3 receptor expressed in HEK293T cells after 120 mins by scintillation counting; format: cell-based, HEK-293T
[17] = Binding affinity to human alpha1-acid glycoprotein; format: ADME; how it was run: as §3
[18] = Half life in human liver microsomes at 1 uM after 30 mins in presence of NADPH and UDPGA; format: ADME, Microsome
How it was run: (§4)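 Liver microsomes from rat, dog, monkey and human were incubated with phase I + II cofactors (NADPH + UDPGA). Half-life was measured in minutes.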

[19] = molecular target: D(2) dopamine receptor (Homo sapiens, UniProt P14416); test: Binding affinity to D2 receptor
D(2) dopamine receptor, sequence (P14416 whole entry): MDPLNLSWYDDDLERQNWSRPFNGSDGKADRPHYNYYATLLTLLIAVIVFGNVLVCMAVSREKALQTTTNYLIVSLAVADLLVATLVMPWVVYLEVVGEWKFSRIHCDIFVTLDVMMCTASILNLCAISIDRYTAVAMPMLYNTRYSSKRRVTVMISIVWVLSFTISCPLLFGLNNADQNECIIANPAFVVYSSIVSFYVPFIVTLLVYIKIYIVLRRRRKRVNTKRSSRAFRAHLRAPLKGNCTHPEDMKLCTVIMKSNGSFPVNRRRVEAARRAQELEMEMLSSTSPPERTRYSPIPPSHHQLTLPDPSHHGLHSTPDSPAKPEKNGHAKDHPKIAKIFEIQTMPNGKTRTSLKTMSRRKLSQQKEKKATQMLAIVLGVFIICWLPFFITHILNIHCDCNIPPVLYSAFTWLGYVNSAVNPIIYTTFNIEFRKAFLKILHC

[20] = Apparent permeability from basolateral to apical side of human Caco2 cells; format: ADME, cell-based; settings: Caco-2
How it was run: (§5)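 Permeability was measured across Caco-2 epithelial monolayers in both the apical→basolateral and basolateral→apical directions. Apparent permeability is reported in 10−6 cm/s, and a directional ratio (B→A over A→B) was derived.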

[21] = molecular target: Cytochrome P450 2D6 (Homo sapiens, UniProt P10635); test: Inhibition of CYP2D6 in human liver microsomes up to 100 uM; format: ADME, Microsome; how it was run: as §1
[22] = Apparent permeability from apical to basolateral side of human Caco2 cells; format: ADME, cell-based; settings: Caco-2; how it was run: as §5
[23] = Half life in beagle dog liver microsomes at 1 uM after 30 mins in presence of NADPH and UDPGA; format: ADME, Canis lupus familiaris, Microsome; how it was run: as §4
[24] = test system: Liver microsomes; test: Metabolic stability in human liver microsomes assessed as GSH adduct formation at 1 uM after 30 mins in presence of NADPH and UDPGA; format: ADME, Microsome; settings: 0.5 h; how it was run: as §2
[25] = Fraction unbound in rat plasma; format: ADME, cell-free
How it was run: (§6)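 Free fraction in human and rat plasma was determined by ultrafiltration.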

[26] = Half life in cynomolgus monkey liver microsomes at 1 uM after 30 mins in presence of NADPH and UDPGA; format: ADME, Macaca fascicularis, Microsome; how it was run: as §4
[27] = Half life in Sprague-Dawley rat liver microsomes at 1 uM after 30 mins in presence of NADPH and UDPGA; format: ADME, Microsome; how it was run: as §4
[28] = molecular target: Cytochrome P450 2C8 (Homo sapiens, UniProt P10632); test: Inhibition of CYP2C8 in human liver microsomes up to 100 uM; format: ADME, Microsome; how it was run: as §1
Cytochrome P450 2C8, sequence (P10632 whole entry): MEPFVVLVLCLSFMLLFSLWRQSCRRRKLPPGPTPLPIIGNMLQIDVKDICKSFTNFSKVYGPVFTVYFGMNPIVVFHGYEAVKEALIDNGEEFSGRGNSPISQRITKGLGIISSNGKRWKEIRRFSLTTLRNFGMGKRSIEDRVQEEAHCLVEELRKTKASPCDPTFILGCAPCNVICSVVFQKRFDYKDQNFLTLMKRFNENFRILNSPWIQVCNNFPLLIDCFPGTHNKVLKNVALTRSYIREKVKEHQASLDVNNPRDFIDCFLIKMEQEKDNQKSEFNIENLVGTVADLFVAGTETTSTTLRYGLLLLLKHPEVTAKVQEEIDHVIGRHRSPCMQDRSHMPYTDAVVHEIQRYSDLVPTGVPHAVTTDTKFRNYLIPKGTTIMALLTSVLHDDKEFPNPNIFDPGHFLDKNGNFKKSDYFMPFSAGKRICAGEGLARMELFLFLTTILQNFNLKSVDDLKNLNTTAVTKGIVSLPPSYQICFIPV

[29] = test system: Brain; test: AUC (0 to infinity) in rat brain at 10 mg/kg, po; format: ADME, organism-based; set-up: dose 10 mg/kg, route oral, time infinity; settings: in vivo
How it was run: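 Rats were dosed orally at 10 mg/kg. AUC0→∞ was determined in both brain and plasma, and the brain/plasma ratio was calculated from the two AUCs.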

[30] = molecular target: Cytochrome P450 2B6 (Homo sapiens, UniProt P20813); test: Inhibition of CYP2B6 in human liver microsomes up to 100 uM; format: ADME, Microsome; how it was run: as §1
[31] = Fraction unbound in human plasma; format: ADME, cell-free; how it was run: as §6
[32] = molecular target: Cytochrome P450 2A6 (Homo sapiens, UniProt P11509); test: Inhibition of CYP2A6 in human liver microsomes up to 100 uM; format: ADME, Microsome; how it was run: as §1
[33] = molecular target: 5-hydroxytryptamine receptor 6 (Homo sapiens, UniProt P50406); test: Binding affinity to 5-HT6 receptor
5-hydroxytryptamine receptor 6, sequence (P50406 whole entry): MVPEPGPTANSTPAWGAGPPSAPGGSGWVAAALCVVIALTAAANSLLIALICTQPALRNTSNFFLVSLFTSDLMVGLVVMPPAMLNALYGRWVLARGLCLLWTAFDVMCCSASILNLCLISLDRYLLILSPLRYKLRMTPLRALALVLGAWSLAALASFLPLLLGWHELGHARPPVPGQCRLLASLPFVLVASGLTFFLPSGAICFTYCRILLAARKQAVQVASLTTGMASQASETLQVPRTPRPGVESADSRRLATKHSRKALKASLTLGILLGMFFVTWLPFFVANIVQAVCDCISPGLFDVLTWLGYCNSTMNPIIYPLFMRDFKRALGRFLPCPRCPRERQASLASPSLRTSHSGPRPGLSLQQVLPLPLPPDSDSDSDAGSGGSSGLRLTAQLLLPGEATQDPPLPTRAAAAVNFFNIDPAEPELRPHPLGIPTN

[34] = Ratio of Brain AUC (0 to infinity) to plasma AUC (0 to infinity) in rat at 10 mg/kg, po; format: ADME, organism-based; set-up: dose 10 mg/kg, route oral; settings: read-out: BPR
How it was run: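 Rats dosed orally at 10 mg/kg; brain and plasma AUC0→∞ measured, ratio taken as brain/plasma. Oral vehicle 2% Tween/0.5% methyl cellulose in water.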

[35] = molecular target: Histamine H1 receptor (Homo sapiens, UniProt P35367); test: Binding affinity to H1 receptor
[36] = test system: Plasma; test: AUC (0 to infinity) in rat plasma at 10 mg/kg, po; format: ADME, organism-based; set-up: time infinity, dose 10 mg/kg, route oral; settings: in vivo
[37] = molecular target: T2, Cytochrome P450 3A4; test: Inhibition of CYP3A4-mediated testosterone-6beta-hydroxylation activity in human liver microsomes at 100 uM; format: ADME, Microsome; how it was run: as §1
[38] = test system: Liver microsomes; test: Metabolic stability in Sprague-Dawley rat liver microsomes assessed as GSH adduct formation at 1 uM after 30 mins in presence of NADPH and UDPGA; format: ADME, Microsome; settings: 0.5 h; how it was run: as §2
[39] = molecular target: CYP3A4 (Homo sapiens, UniProt P08684); test: Inhibition of CYP3A4 at 3 uM; format: ADME
CYP3A4, sequence (P08684 whole entry): as the sequence (P08684 whole entry) above

[40] = molecular target: Histamine H3 receptor (Rattus norvegicus, UniProt Q9QYN8); test: Displacement of [3H]-(R)-alpha-methylhistamine from rat H3 receptor expressed in HEK293T cells after 120 mins by scintillation counting; format: cell-based, HEK-293T
Histamine H3 receptor (Rattus norvegicus, UniProt Q9QYN8), sequence (Q9QYN8 whole entry): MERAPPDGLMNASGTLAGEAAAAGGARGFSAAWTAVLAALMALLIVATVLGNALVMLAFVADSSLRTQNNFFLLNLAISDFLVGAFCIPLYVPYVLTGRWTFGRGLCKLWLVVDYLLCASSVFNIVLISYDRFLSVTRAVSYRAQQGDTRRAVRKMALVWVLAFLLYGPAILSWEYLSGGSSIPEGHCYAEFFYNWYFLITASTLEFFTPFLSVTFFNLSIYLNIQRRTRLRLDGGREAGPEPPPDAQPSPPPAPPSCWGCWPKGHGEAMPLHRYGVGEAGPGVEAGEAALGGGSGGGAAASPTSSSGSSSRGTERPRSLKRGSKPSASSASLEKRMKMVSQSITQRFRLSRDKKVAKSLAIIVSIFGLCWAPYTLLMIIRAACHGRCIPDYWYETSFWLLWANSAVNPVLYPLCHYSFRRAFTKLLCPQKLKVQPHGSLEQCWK

Compound: CN(C)C(=O)c1ccc(-c2ccc3c(c2)CCN(CCN2CCCC2)C3=O)cc1
- inhibition (INH) [1]: Not Active
- Ki [2]: > 3 µM
- Ki [3]: > 3 µM
- inhibition (INH) [4]: Not Active
- Stability [5]: Stable
- Ki [6]: > 55 µM
- EC50 [7]: 0.0107 µM
- inhibition (INH) [8]: Not Active
- Activity [9]: Toxic
- Stability [10]: Stable
- inhibition (INH) [11]: Not Active
- inhibition (INH) [12]: Not Active
- Ki [13]: 8.67 µM
- Ki [14]: > 10 µM
- Ki [15]: > 10 µM
- Ki [16]: 0.0009 µM
- Activity [17]: Toxic
- half-life at 1 µM [18]: 69 min
- Ki [19]: > 10 µM
- Papp B→A [20]: 31.1 ×10⁻⁶ cm/s
- inhibition (INH) [21]: Not Active
- Papp A→B [22]: 12.1 ×10⁻⁶ cm/s
- half-life at 1 µM [23]: 47 min
- Stability [24]: Stable
- fraction unbound [25]: 0.5
- half-life at 1 µM [26]: > 60 min
- half-life at 1 µM [27]: 26 min
- inhibition (INH) [28]: Not Active
- AUC [29]: 642 ng·h/g
- inhibition (INH) [30]: Not Active
- fraction unbound [31]: 0.59
- inhibition (INH) [32]: Not Active
- Ki [33]: > 10 µM
- Kp [34]: 0.27
- Ki [35]: > 10 µM
- AUC [36]: 2369 ng·h/g
- inhibition (INH) [37]: Not Active
- Stability [38]: Stable

Compound: O=C1c2ccc(-c3ccc(F)cc3)cc2CCN1CCN1CCCCCC1
- inhibition at 3 µM [39]: 47%
- Ki [40]: 0.047 µM
- Ki [16]: 0.0057 µM
